Structures are written as SMILES. Values after ≈ are worked out from the molar mass of the structure shown. A value given as a limit tells only on which side of the number the result lay.

For assay [1], the system named is Aeromonas allosaccharophila. Nature of the assay: Antimicrobial activity against Aeromonas allosaccharophila AL-1 expressing beta-lactamase PER6 by agar dilution method. Format: functional. Put shortly: (§1)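 The test organism was environmental isolate AL-1, recovered from Seine River water on MacConkey agar containing ceftazidime (2 μg/ml). It was identified by API 32GN and 16S rRNA gene sequencing. MICs were determined by agar dilution on Mueller-Hinton agar and interpreted by CLSI guidelines.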
(In general: Agar dilution tests growth on a series of plates holding different concentrations.)

Assay [2] deals with Escherichia coli. Description: Antimicrobial activity against Escherichia coli DH10B harboring recombinant Aeromonas allosaccharophila AL-1 beta-lactamase PER6 by agar dilution method. The format is functional. Conditions: K-12 DH10B.
Assay [3] has as its system Escherichia coli. Nature of the assay: Antimicrobial activity against Escherichia coli DH10B harboring recombinant Aeromonas allosaccharophila AL-1 beta-lactamase PER1 by agar dilution method. The format is functional. Conditions: K-12 DH10B.
The test system of assay [4] is Escherichia coli. Nature of the assay: Antimicrobial activity against Escherichia coli DH10B harboring recombinant Aeromonas allosaccharophila AL-1 beta-lactamase PER2 by agar dilution method. The format is functional. Conditions: K-12 DH10B.
The test system of assay [5] is Escherichia coli. Nature of the assay: Antimicrobial activity against Escherichia coli DH10B by agar dilution method. Conditions: K-12 DH10B. Format: functional. In outline:
(§2)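 MICs measured by agar dilution on Mueller-Hinton agar plates, the method used for imipenem and imipenem combined with clavulanate; other MICs were obtained by Etest. Results were interpreted according to CLSI guidelines. Test strains were E. coli DH10B recombinants carrying cloned PER-1, PER-2 or PER-6 β-lactamase genes.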

Assay [6] concerns Aeromonas allosaccharophila. Nature of the assay: Ratio of Kcat to Km for Aeromonas allosaccharophila AL-1 beta-lactamase PER2.
Assay [7] relates to Aeromonas allosaccharophila. Nature of the assay: Antimicrobial activity against Aeromonas allosaccharophila AL-1 expressing beta-lactamase PER6 by agar dilution method in presence of 4 ug/ml of clavulanic acid. The format is functional. In outline:
as §1

Assay [8] relates to Escherichia coli. Description: Antimicrobial activity against Escherichia coli DH10B harboring recombinant Aeromonas allosaccharophila AL-1 beta-lactamase PER6 by agar dilution method in presence of 4 ug/ml of clavulanic acid. The format is functional. Particulars: K-12 DH10B.
For assay [9], the system named is Escherichia coli. Nature of the assay: Antimicrobial activity against Escherichia coli DH10B harboring recombinant Aeromonas allosaccharophila AL-1 beta-lactamase PER1 by agar dilution method in presence of 4 ug/ml of clavulanic acid. The format is functional. Particulars: K-12 DH10B.
In assay [10] the test system is Escherichia coli. Nature of the assay: Antimicrobial activity against Escherichia coli DH10B harboring recombinant Aeromonas allosaccharophila AL-1 beta-lactamase PER2 by agar dilution method in presence of 4 ug/ml of clavulanic acid. Particulars: K-12 DH10B. The format is functional.
In assay [11] the test system is Escherichia coli. Nature of the assay: Antimicrobial activity against Escherichia coli DH10B by agar dilution method in presence of 4 ug/ml of clavulanic acid. The format is functional. Conditions: K-12 DH10B. In outline: as §2

For the compound `CC(C)(O/N=C(\C(=O)N[C@@H]1C(=O)N2C(C(=O)[O-])=C(C[n+]3ccccc3)CS[C@H]12)c1csc(N)n1)C(=O)O` [CEFTAZIDIME], the MIC was 128 µg/mL (≈ 234 µM) in [1]; greater than 256 µg/mL in the assay with Escherichia coli [2]; greater than 256 µg/mL in the assay on Escherichia coli [3]; greater than 256 µg/mL in the assay on Escherichia coli [4]; 0.5 µg/mL (≈ 0.915 µM) in the assay on Escherichia coli [5]. Also, the kcat/Km in [6] turned out to be 430000 M⁻¹ s⁻¹.
On to `CO/N=C(\C(=O)N[C@@H]1C(=O)N2C(C(=O)O)=C(COC(C)=O)CS[C@H]12)c1csc(N)n1` [CEFOTAXIME], for which the MIC in [1] amounted to 2 µg/mL (≈ 4.39 µM); in the assay on Escherichia coli [2] it was 64 µg/mL; in the assay on Escherichia coli [3] it was 48 µg/mL; in the assay on Escherichia coli [4] it was 64 µg/mL; in the assay with Escherichia coli [5] it was 0.12 µg/mL (≈ 0.263 µM). In assay [6], the kcat/Km is 760000 M⁻¹ s⁻¹.
Take `CO/N=C(\C(=O)N[C@@H]1C(=O)N2C(C(=O)[O-])=C(C[N+]3(C)CCCC3)CS[C@H]12)c1csc(N)n1`: the MIC in assay [1] stood at 0.5 µg/mL (≈ 1.04 µM); with Escherichia coli [2], 32 µg/mL; in the assay on Escherichia coli [3], 16 µg/mL; with Escherichia coli [4] it was 32 µg/mL. Further, the kcat/Km in assay [6] worked out at 20000 M⁻¹ s⁻¹.
On to `CO[C@@]1(NC(=O)Cc2cccs2)C(=O)N2C(C(=O)O)=C(COC(N)=O)CS[C@@H]21` [CEFOXITIN], for which the MIC in assay [1] was found to be 0.5 µg/mL (≈ 1.17 µM); in the assay on Escherichia coli [2], 2 µg/mL; in the assay on Escherichia coli [3] it was 2 µg/mL; with Escherichia coli [4], 2 µg/mL; against Escherichia coli [5], 1 µg/mL (≈ 2.34 µM). Also, the kcat/Km in [6] was less than 10000 M⁻¹ s⁻¹.
Take `CC1(C)S[C@@H]2[C@H](NC(=O)[C@H](C(=O)O)c3ccsc3)C(=O)N2[C@H]1C(=O)O` [TICARCILLIN]: the MIC in assay [1] was greater than 256 µg/mL; in the assay with Escherichia coli [2], greater than 256 µg/mL; in the assay on Escherichia coli [3], greater than 256 µg/mL; in the assay with Escherichia coli [4] it was greater than 256 µg/mL; against Escherichia coli [5], 4 µg/mL (≈ 10.4 µM); in [7], 256 µg/mL. Further, the MIC in the assay with Escherichia coli [8] was found to be 12 µg/mL; with Escherichia coli [9] it was 16 µg/mL; in the assay on Escherichia coli [10], 16 µg/mL; in the assay on Escherichia coli [11] it was 4 µg/mL.
In the case of `C[C@@H](O)[C@H]1C(=O)N2C(C(=O)O)=C(S[C@@H]3CN[C@H](C(=O)N(C)C)C3)[C@H](C)[C@H]12` [MEROPENEM], the MIC worked out at 0.06 µg/mL (≈ 0.156 µM) in assay [1], 0.03 µg/mL with Escherichia coli [3], 0.03 µg/mL in the assay with Escherichia coli [4] and 0.06 µg/mL (≈ 0.156 µM) against Escherichia coli [5].
Consider `CC1(C)S[C@@H]2[C@H](NC(=O)[C@H](N)c3ccccc3)C(=O)N2[C@H]1C(=O)O`, for which the kcat/Km in [6] turned out to be 330000 M⁻¹ s⁻¹.
On to `CC(=O)OCC1=C(C(=O)O)N2C(=O)[C@@H](NC(=O)Cc3cccs3)[C@H]2SC1` [CEPHALOTHIN], for which the MIC in assay [1] was 16 µg/mL (≈ 40.4 µM); in the assay on Escherichia coli [2] it was greater than 256 µg/mL; in the assay on Escherichia coli [3] it was greater than 256 µg/mL; with Escherichia coli [4], greater than 256 µg/mL; in the assay on Escherichia coli [5], 2 µg/mL (≈ 5.04 µM). In addition, in [6], the kcat/Km worked out at 670000 M⁻¹ s⁻¹.

A word on the MIC: it is the least concentration at which growth counts as inhibited. A word on the kcat/Km: it is the turnover number divided by the Michaelis constant.
